In assay [1] the test system is D283 Med. Briefly: Induction of cell cycle arrest in human D283 Med cells assessed as accumulation of cells at G1 phase at 300 nM incubated for 48 hrs by flow cytometry analysis (reference value: 23.47 +/- 0.29%). The format is functional. (In general: A flow cytometer gives signals particle by particle.)
The subject of assay [2] is Daoy. Briefly: Induction of senescence in human Daoy cells assessed as increase in p27 mRNA expression at 300 nM by RT-qPCR analysis. It counts as functional, cell-based. The essentials:
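Cells treated with 300 nM drug or DMSO. p16, p21 and p27 mRNA measured by TaqMan qPCR with ΔΔCt quantitation, in triplicate.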
(In general: In qPCR the cycle at which signal appears reflects the starting amount.)

The target of assay [3] is Bromodomain-containing protein 4 (Homo sapiens) (UniProt O60885). The settings on record: D458 Med, dose 300.0 nM.
Assay [4] deals with Daoy. The assay is described as follows: Induction of senescence in human Daoy cells assessed as increase in p21 protein expression at 300 nM by immunoblot analysis. It counts as functional, cell-based. The essentials:
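Protein lysates prepared in RIPA buffer with protease inhibitors. Standard western blot with HRP-conjugated secondary antibodies and chemiluminescent detection.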
In general terms: Immunoblotting shows a protein as a band on a membrane.

In assay [5] the target is Bromodomain-containing protein 4 (Homo sapiens) (UniProt O60885). The settings on record: UW228, dose 300.0 nM.
Assay [6] shares this target. Particulars: D425 Med, dose 300.0 nM.
The subject of assay [7] is D283 Med. The assay is described as follows: Inhibition of colony formation in human D283 Med cells at 100 to 300 nM incubated for 8 to 11 days by NBT staining based methyl cellulose colony growth assay. The format is functional, cell-based. The settings on record: dose 100-300 nM, time 8-11 day. The essentials: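 500 cells/well suspended in DMEM with methyl cellulose (1.3% final) containing 150 or 300 nM drug or DMSO, plated in triplicate. Colonies formed over 8–11 days, then stained with NBT (1 mg/ml) for 24 h at 37 °C. Colonies of ≥50 cells counted.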

Assay [8] deals with Daoy. Briefly: Downregulation of MYBL2 gene expression in human Daoy cells at 300 nM by GSEA method. The format is functional, cell-based. In outline: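 Daoy cells treated with DMSO or 300 nM drug. RNA extracted and hybridized to Affymetrix HG-ST2.0 arrays. Analysis in R/Bioconductor with gene set enrichment analysis. Regulated transcripts defined as p < 0.05, FDR < 0.05, fold change < 0.67 (down) or > 1.5 (up).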

The target of assay [9] is Bromodomain-containing protein 4 (Homo sapiens) (UniProt O60885). The settings on record: Daoy, dose 100.0 nM, time 24-72 hrs, TDE = time-dependent effect.
Assay [10] concerns D458 Med. The assay is described as follows: Induction of cell cycle arrest in human D458 Med cells assessed as accumulation of cells at G1 phase at 300 nM incubated for 48 hrs by flow cytometry analysis (reference value: 35.85 +/- 1.37%). It counts as functional.
For assay [11], the target named is Bromodomain-containing protein 4 (Homo sapiens) (UniProt O60885). Particulars: Daoy, dose 300.0 nM.
Assay [12] deals with Daoy. The assay is described as follows: Induction of cell cycle arrest in human Daoy cells assessed as G2/M phase cells at 300 nM incubated for 48 hrs by flow cytometry analysis (reference value: 33.94 +/- 1.46%). The format is functional.
The target in assay [13] is Bromodomain-containing protein 4 (Homo sapiens) (UniProt O60885). The settings on record: D283 Med, dose 300.0 nM.
In assay [14] the test system is D283 Med. Briefly: Induction of cell cycle arrest in human D283 Med cells assessed as S phase cells at 300 nM incubated for 48 hrs by flow cytometry analysis (reference value: 19.88 +/- 1.26 %). It counts as functional.
For assay [15], the system named is Daoy. The assay is described as follows: In vivo inhibition of BRD4 in athymic nude mouse xenografted with human Daoy cells assessed as reduction in SOX2 mRNA expression in tumor at 50 mg/kg, ip measured after 5 days by RT-qPCR analysis. The format is functional, organism-based. Particulars: time 5.0 day. The essentials:
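Xenograft tumors from mice dosed 50 mg/kg i.p. or DMSO vehicle, n = 3 each. SOX2 mRNA measured by TaqMan qPCR with ΔΔCt quantitation, in triplicate.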

Results on one molecule are retold here after ChEMBL document CHEMBL5653617, “Inhibition of BRD4 attenuates tumor cell self-renewal and suppresses stem cell signaling in MYC driven medulloblastoma” (Oncotarget, 2014).

Activity calls are given as the source filed them.

Take `Cc1sc2c(c1C)C(c1ccc(Cl)cc1)=N[C@@H](CC(=O)OC(C)(C)C)c1nnc(C)n1-2`: the Activity is 30.373% in assay [1], 46.86% in [10], 16.813% in assay [12] and 14.093% in assay [14]. Further, the result in assay [2], in assay [4] and in [8] was Active. In addition, the inhibition result in [3], in assay [5], in assay [6], in assay [7], in assay [11] and in assay [13] was “Active” each time. For the same molecule, in assay [15], the inhibition entry is “Active”. Besides, the inhibition result in [9] was “Tde”.
